Measurements published in ChEMBL document CHEMBL4138161, “Discovery of simplified sampangine derivatives as novel fungal biofilm inhibitors” (Eur J Med Chem, 2018).
Values after ≈ are worked out from the molar mass of the structure shown. Active and inactive are the calls of the source. The rule behind the calls is not given here.

Key:
Nakaseomyces glabratus = experiment: Antifungal activity against Candida glabrata 537 after 24 hrs by spectrophotometric analysis; assay type: functional; settings: Nakaseomyces glabratus, 537, 24 h
Outline: (§1)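 Broth microdilution in RPMI 1640, inoculum 5×10^3 CFU/mL, compounds from 6.4 mg/mL DMSO stocks, 35 ℃ for 24 h. Growth read as OD600; MIC80 taken as lowest concentration giving 80% growth inhibition. Triplicate.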

Candida albicans [1] = experiment: Antifungal activity against fluconazole-resistant Candida albicans clinical isolate 103 after 24 hrs by spectrophotometric analysis; assay type: functional; settings: isolate 103, 24 h
Outline: (§2)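 Broth microdilution (MIC80) against fluconazole-resistant clinical C. albicans isolates from a Shanghai hospital. Strains were grown in YPD at 30 ℃. Compounds came from 6.4 mg/mL DMSO stocks and were tested over a concentration series on 5×10^3 CFU/mL inoculum in RPMI 1640 at 35 ℃ for 24 h. OD600 was read; MIC80 is the lowest concentration giving 80% growth inhibition. Done in triplicate.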

Candida albicans [2] = experiment: Antifungal activity against fluconazole-resistant Candida albicans isolate J38 clinical isolate after 24 hrs by spectrophotometric analysis; assay type: functional; settings: isolate J38, 24 h; outline: as §2
Candida albicans [3] = experiment: Antifungal activity against fluconazole-resistant Candida albicans clinical isolate 032 after 24 hrs by spectrophotometric analysis; assay type: functional; settings: isolate 032, 24 h; outline: as §2
Candida albicans [4] = experiment: Antifungal activity against Candida albicans SC5314 after 24 hrs by spectrophotometric analysis; assay type: functional; settings: SC5314, 24 h; outline: as §1
Candida parapsilosis = experiment: Antifungal activity against Candida parapsilosis 22019 after 24 hrs by spectrophotometric analysis; assay type: functional; settings: Lodderomyces parapsilosis, 22019, 24 h; outline: as §1
Candida albicans [5] = experiment: Antifungal activity against fluconazole-resistant Candida albicans isolate Chang7 clinical isolate after 24 hrs by spectrophotometric analysis; assay type: functional; settings: isolate Chang7, 24 h; outline: as §2
Cryptococcus neoformans = experiment: Antifungal activity against Cryptococcus neoformans 32609 after 24 hrs by spectrophotometric analysis; assay type: functional; settings: Cryptococcus neoformans, 32609, 24 h; outline: as §1
Candida albicans [6] = experiment: Antifungal activity against fluconazole-resistant Candida albicans clinical isolate 1010 after 24 hrs by spectrophotometric analysis; assay type: functional; settings: isolate 1010, 24 h; outline: as §2
Candida albicans [7] = experiment: Antibiofilm activity against Candida albicans assessed inhibition of biofilm formation at 1024 ug/ml; assay type: functional
Aspergillus fumigatus = experiment: Antifungal activity against Aspergillus fumigatus 07544 after 24 hrs by spectrophotometric analysis; assay type: functional; settings: Aspergillus fumigatus, 07544, 24 h; outline: as §1
Trichophyton rubrum = experiment: Antifungal activity against Trichophyton rubrum Cmccftla after 24 hrs by spectrophotometric analysis; assay type: functional; outline: as §1
Candida albicans [8] = experiment: Antifungal activity against Candida albicans infected in Sprague-Dawley rat vaginal infection model assessed as reduction in vaginal fungal burden at 1 mg/kg, administered intravaginally on day 1 to day 3 post fungal inoculation measured on day 4; assay type: functional, organism-based
Outline: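 Ovariectomized rats inoculated intravaginally with 0.1 mL of 1×10^7 CFU/mL C. albicans on days 10, 11 and 12 after surgery. Compound in saline with 1% DMSO (2, 4, 8 mg/mL) given intravaginally on days 1–3 post-inoculation. On day 4, 100 µL vaginal fluid plated on chloramphenicol SDA agar for CFU counts.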

Nannizzia gypsea = experiment: Antifungal activity against Microsporum gypseum Cmccfmza after 24 hrs by spectrophotometric analysis; assay type: functional; outline: as §1
Candida albicans [9] = experiment: Antibiofilm activity against Candida albicans SC5314 assessed inhibition of yeast-to-hypha morphological transition at 0.5 ug/ml after 3 hrs; assay type: functional, organism-based
Outline: (§3)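 Yeast-to-hypha transition in YPD with 10% (v/v) FBS across compound concentrations; cell morphology photographed after 3 h at 37°C.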

Candida albicans [10] = experiment: Antifungal activity against Candida albicans SC5314 after 48 hrs by spectrophotometric analysis; assay type: functional; settings: SC5314, 48 h
Candida albicans [11] = experiment: Antibiofilm activity against Candida albicans SC5314 assessed inhibition of yeast-to-hypha morphological transition at 0.2 to 2 ug/ml after 3 hrs; assay type: functional, organism-based; outline: as §3

Structure (SMILES)	MIC80 (Nakaseomyces glabratus) [µg/mL]	MIC80 (Candida albicans [1]) [µg/mL]	MIC80 (Candida albicans [2]) [µg/mL]	MIC80 (Candida albicans [3]) [µg/mL]	MIC80 (Candida albicans [4]) [µg/mL]	MIC80 (Candida parapsilosis) [µg/mL]	MIC80 (Candida albicans [5]) [µg/mL]	MIC80 (Cryptococcus neoformans) [µg/mL]	MIC80 (Candida albicans [6]) [µg/mL]	inhibition at 1024 µg/mL (Candida albicans [7]) [%]	MIC80 (Aspergillus fumigatus) [µg/mL]	MIC80 (Trichophyton rubrum) [µg/mL]	Activity (Candida albicans [8])	MIC80 (Nannizzia gypsea) [µg/mL]	Activity (Candida albicans [9])	MIC80 (Candida albicans [10]) [µg/mL]	inhibition (Candida albicans [11])
OC(Cn1cncn1)(Cn1cncn1)c1ccc(F)cc1F [FLUCONAZOLE]	2 (≈ 6.53 µM)	> 64	> 64	> 64	0.25 (≈ 0.816 µM)	2 (≈ 6.53 µM)	2 (≈ 6.53 µM)	1 (≈ 3.27 µM)	> 64	60	> 64	4 (≈ 13.1 µM)	Active	32 (≈ 104 µM)	–	–	–
Cc1cnc2c(c1)C(=O)c1sc([N+](=O)[O-])cc1C2=O	1 (≈ 3.65 µM)	–	–	–	0.5 (≈ 1.82 µM)	1 (≈ 3.65 µM)	–	0.5 (≈ 1.82 µM)	–	–	2 (≈ 7.29 µM)	1 (≈ 3.65 µM)	–	0.5 (≈ 1.82 µM)	Active	0.5 (≈ 1.82 µM)	inactive
Cc1cnc2c(c1C)C(=O)c1sc([N+](=O)[O-])cc1C2=O	1 (≈ 3.47 µM)	–	–	–	0.25 (≈ 0.867 µM)	0.5 (≈ 1.73 µM)	–	0.5 (≈ 1.73 µM)	–	–	1 (≈ 3.47 µM)	0.5 (≈ 1.73 µM)	–	1 (≈ 3.47 µM)	Active	4 (≈ 13.9 µM)	inactive
CCCCc1ccnc2c1C(=O)c1sc([N+](=O)[O-])cc1C2=O	4 (≈ 12.6 µM)	–	–	–	1 (≈ 3.16 µM)	1 (≈ 3.16 µM)	–	0.5 (≈ 1.58 µM)	–	–	64 (≈ 202 µM)	4 (≈ 12.6 µM)	–	2 (≈ 6.32 µM)	–	–	–
Cc1ccnc2c1C(=O)c1scc([N+](=O)[O-])c1C2=O	4 (≈ 14.6 µM)	–	–	–	4 (≈ 14.6 µM)	> 64	–	4 (≈ 14.6 µM)	–	–	> 64	4 (≈ 14.6 µM)	–	8 (≈ 29.2 µM)	–	–	–
CCC(C)n1ncn(-c2ccc(N3CCN(c4ccc(OCC5COC(Cn6cncn6)(c6ccc(Cl)cc6Cl)O5)cc4)CC3)cc2)c1=O (stereo unspecified) [ITRACONAZOLE]	1 (≈ 1.42 µM)	–	–	–	8 (≈ 11.3 µM)	8 (≈ 11.3 µM)	–	4 (≈ 5.67 µM)	–	–	8 (≈ 11.3 µM)	4 (≈ 5.67 µM)	–	4 (≈ 5.67 µM)	–	–	–
CCc1cnc2c(c1)C(=O)c1sc([N+](=O)[O-])cc1C2=O	1 (≈ 3.47 µM)	–	–	–	0.5 (≈ 1.73 µM)	1 (≈ 3.47 µM)	–	0.25 (≈ 0.867 µM)	–	–	2 (≈ 6.94 µM)	0.5 (≈ 1.73 µM)	–	0.25 (≈ 0.867 µM)	–	–	–
O=C1c2cc([N+](=O)[O-])sc2C(=O)c2c(-c3ccccc3)ccnc21	16 (≈ 47.6 µM)	–	–	–	8 (≈ 23.8 µM)	8 (≈ 23.8 µM)	–	4 (≈ 11.9 µM)	–	–	32 (≈ 95.1 µM)	8 (≈ 23.8 µM)	–	4 (≈ 11.9 µM)	–	–	–
CCOC(=O)c1ccnc2c1C(=O)c1sc([N+](=O)[O-])cc1C2=O	4 (≈ 12 µM)	–	–	–	2 (≈ 6.02 µM)	4 (≈ 12 µM)	–	4 (≈ 12 µM)	–	–	8 (≈ 24.1 µM)	1 (≈ 3.01 µM)	–	4 (≈ 12 µM)	–	–	–
